Experiments:
[1] = Drug uptake in P-gp transporter knockout FVB mouse brain at 15 mg/kg, iv after 6 hrs; format: ADME, organism-based; set-up: dose 15 mg/kg, route intravenous; conditions: read-out: Drug uptake
Method in brief: (§1)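 Single 15 mg/kg intravenous dose given to Pgp knockout and wild-type mice. Brain and plasma levels followed over 8 h, and brain/plasma ratios calculated at each time point.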

[2] = Ratio of drug level in brain to plasma in wild type FVB mouse after 3 hrs; format: ADME, cell-free; conditions: read-out: BPR; method in brief: as §1
[3] = Drug uptake in P-gp transporter knockout FVB mouse brain at 15 mg/kg, iv after 1 hr; format: ADME, organism-based; set-up: dose 15 mg/kg, route intravenous; conditions: read-out: Drug uptake; method in brief: as §1
[4] = Plasma concentration in wild type FVB mouse at 15 mg/kg, iv after 3 hrs; format: ADME, organism-based; set-up: dose 15 mg/kg, route intravenous; method in brief: as §1
[5] = Plasma concentration in rat at 10 mg/kg, po after 4 hrs; format: ADME, organism-based; set-up: dose 10 mg/kg, route oral
Method in brief: (§2)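 Rats dosed orally at 10 mg/kg. Brain (ng/g) and plasma (ng/mL) levels taken at 4 h, giving the brain-to-plasma exposure comparison.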

[6] = Apparent permeability of the compound at pH 3 to 7.4 by PAMPA method; format: ADME
[7] = Ratio of drug level in brain to plasma in wild type FVB mouse after 6 hrs; format: ADME, cell-free; conditions: read-out: BPR; method in brief: as §1
[8] = Apparent permeability from apical to basolateral side in MDCK cells expressing human MDR1 after 2 hrs; format: ADME, cell-based, Canis lupus familiaris; conditions: dog
Method in brief: (§3)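 MDR1-MDCK monolayers; apparent permeability measured in both directions (A-to-B and B-to-A) after 2 h incubation. Efflux ratio calculated as Papp(B-to-A)/Papp(A-to-B).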

[9] = Ratio of drug level in brain to plasma in wild type FVB mouse after 1 hr; format: ADME, cell-free; conditions: read-out: BPR; method in brief: as §1
[10] = Drug uptake in wild type FVB mouse brain at 15 mg/kg, iv after 1 hr; format: ADME, organism-based; set-up: dose 15 mg/kg, route intravenous; conditions: read-out: Drug uptake; method in brief: as §1
[11] = Ratio of drug level in brain to plasma in wild type FVB mouse after 8 hrs; format: ADME, cell-free; conditions: read-out: BPR; method in brief: as §1
[12] = Plasma concentration in wild type FVB mouse at 15 mg/kg, iv after 1 hr; format: ADME, organism-based; set-up: dose 15 mg/kg, route intravenous; method in brief: as §1
[13] = Ratio of drug level in brain to plasma in P-gp transporter knockout FVB mouse after 8 hrs; format: ADME, cell-free; conditions: read-out: BPR; method in brief: as §1
[14] = Ratio of drug level in brain to plasma in P-gp transporter knockout FVB mouse after 1 hr; format: ADME, cell-free; conditions: read-out: BPR; method in brief: as §1
[15] = Drug uptake in wild type FVB mouse brain at 15 mg/kg, iv after 3 hrs; format: ADME, organism-based; set-up: dose 15 mg/kg, route intravenous; conditions: read-out: Drug uptake; method in brief: as §1
[16] = Permeability from apical to basolateral side in MDCK cells expressing human MDR1 assessed as compound recovery; format: ADME, cell-based, Canis lupus familiaris; conditions: dog, read-out: permeability
Method in brief: (§4)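 Bidirectional MDR1-MDCK permeability run with 2 h incubation; percent recovery of compound determined for the A-to-B and B-to-A directions.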

[17] = target: Melanin-concentrating hormone receptor 1 (Rattus norvegicus, UniProt P97639); assay: Displacement of [125I]-S36057 from rat MCH1 receptor
Chain of Melanin-concentrating hormone receptor 1 (P97639 whole entry): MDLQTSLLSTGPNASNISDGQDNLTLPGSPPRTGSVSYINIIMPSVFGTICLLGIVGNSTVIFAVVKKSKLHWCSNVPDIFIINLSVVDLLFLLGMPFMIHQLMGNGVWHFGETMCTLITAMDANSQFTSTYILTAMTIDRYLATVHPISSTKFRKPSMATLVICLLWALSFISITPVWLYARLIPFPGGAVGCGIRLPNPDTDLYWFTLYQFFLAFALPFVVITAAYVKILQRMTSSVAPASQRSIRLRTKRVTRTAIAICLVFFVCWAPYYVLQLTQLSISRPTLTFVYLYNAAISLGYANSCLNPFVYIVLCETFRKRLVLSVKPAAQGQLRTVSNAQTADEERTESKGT

[18] = Apparent permeability of the compound at pH 7.4 by PAMPA method; format: ADME
[19] = target: Voltage-gated inwardly rectifying potassium channel KCNH2 (Homo sapiens, UniProt Q12809); assay: Inhibition of human ERG
Chain of Voltage-gated inwardly rectifying potassium channel KCNH2 (Q12809 whole entry): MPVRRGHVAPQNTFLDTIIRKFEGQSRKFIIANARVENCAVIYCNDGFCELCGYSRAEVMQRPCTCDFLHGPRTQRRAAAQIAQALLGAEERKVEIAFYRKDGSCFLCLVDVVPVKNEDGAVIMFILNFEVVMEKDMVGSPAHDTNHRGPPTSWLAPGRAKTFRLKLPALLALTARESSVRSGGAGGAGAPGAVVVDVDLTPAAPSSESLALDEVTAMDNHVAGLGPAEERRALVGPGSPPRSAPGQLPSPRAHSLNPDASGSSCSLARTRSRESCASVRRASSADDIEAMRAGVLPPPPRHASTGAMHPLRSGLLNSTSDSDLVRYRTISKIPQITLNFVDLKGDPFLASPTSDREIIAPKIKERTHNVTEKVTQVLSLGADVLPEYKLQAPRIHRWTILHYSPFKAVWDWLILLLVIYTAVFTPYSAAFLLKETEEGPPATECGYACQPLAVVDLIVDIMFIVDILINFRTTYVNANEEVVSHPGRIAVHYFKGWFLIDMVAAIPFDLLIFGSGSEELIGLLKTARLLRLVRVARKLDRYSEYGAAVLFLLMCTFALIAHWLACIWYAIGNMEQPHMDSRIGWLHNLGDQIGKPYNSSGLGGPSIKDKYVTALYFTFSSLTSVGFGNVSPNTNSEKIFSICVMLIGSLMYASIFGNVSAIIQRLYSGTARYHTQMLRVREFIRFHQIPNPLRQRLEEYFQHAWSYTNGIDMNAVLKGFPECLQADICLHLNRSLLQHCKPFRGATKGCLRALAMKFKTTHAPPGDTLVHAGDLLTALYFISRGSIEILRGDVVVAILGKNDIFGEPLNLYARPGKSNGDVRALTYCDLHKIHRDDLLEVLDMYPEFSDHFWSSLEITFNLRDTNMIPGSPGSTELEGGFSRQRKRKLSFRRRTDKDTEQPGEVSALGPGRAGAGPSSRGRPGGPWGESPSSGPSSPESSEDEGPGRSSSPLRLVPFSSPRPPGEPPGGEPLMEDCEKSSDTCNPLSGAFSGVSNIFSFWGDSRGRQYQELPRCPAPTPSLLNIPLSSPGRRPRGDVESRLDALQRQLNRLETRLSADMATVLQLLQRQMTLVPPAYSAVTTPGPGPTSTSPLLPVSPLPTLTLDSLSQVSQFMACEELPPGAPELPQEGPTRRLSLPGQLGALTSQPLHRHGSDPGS

[20] = Plasma concentration in P-gp transporter knockout FVB mouse at 15 mg/kg, iv after 8 hrs; format: ADME, organism-based; set-up: dose 15 mg/kg, route intravenous; method in brief: as §1
[21] = Plasma concentration in P-gp transporter knockout FVB mouse at 15 mg/kg, iv after 3 hrs; format: ADME, organism-based; set-up: dose 15 mg/kg, route intravenous; method in brief: as §1
[22] = Plasma concentration in wild type FVB mouse at 15 mg/kg, iv after 8 hrs; format: ADME, organism-based; set-up: dose 15 mg/kg, route intravenous; method in brief: as §1
[23] = Drug uptake in wild type FVB mouse brain at 15 mg/kg, iv after 8 hrs; format: ADME, organism-based; set-up: dose 15 mg/kg, route intravenous; conditions: read-out: Drug uptake; method in brief: as §1
[24] = Permeability from basolateral to apical side in MDCK cells expressing human MDR1 assessed as compound recovery; format: ADME, cell-based, Canis lupus familiaris; conditions: dog, read-out: permeability; method in brief: as §4
[25] = Apparent permeability from basolateral to apical side in MDCK cells expressing human MDR1 after 2 hrs; format: ADME, cell-based, Canis lupus familiaris; conditions: dog; method in brief: as §3
[26] = Drug uptake in rat brain at 10 mg/kg, po after 4 hrs; format: ADME, organism-based; set-up: dose 10 mg/kg, route oral; conditions: read-out: Drug uptake; method in brief: as §2
[27] = Plasma concentration in P-gp transporter knockout FVB mouse at 15 mg/kg, iv after 1 hr; format: ADME, organism-based; set-up: dose 15 mg/kg, route intravenous; method in brief: as §1
[28] = Plasma concentration in wild type FVB mouse at 15 mg/kg, iv after 6 hrs; format: ADME, organism-based; set-up: dose 15 mg/kg, route intravenous; method in brief: as §1
[29] = Efflux ratio of permeability from basolateral to apical over apical to basolateral side of MDCK cells expressing human MDR1 after 2 hrs; format: ADME, cell-based, Canis lupus familiaris; conditions: dog; method in brief: as §3
[30] = Ratio of drug level in brain to plasma in P-gp transporter knockout FVB mouse after 6 hrs; format: ADME, cell-free; conditions: read-out: BPR; method in brief: as §1
[31] = Drug uptake in wild type FVB mouse brain at 15 mg/kg, iv after 6 hrs; format: ADME, organism-based; set-up: dose 15 mg/kg, route intravenous; conditions: read-out: Drug uptake; method in brief: as §1
[32] = Plasma concentration in P-gp transporter knockout FVB mouse at 15 mg/kg, iv after 6 hrs; format: ADME, organism-based; set-up: dose 15 mg/kg, route intravenous; method in brief: as §1
[33] = Drug uptake in P-gp transporter knockout FVB mouse brain at 15 mg/kg, iv after 3 hrs; format: ADME, organism-based; set-up: dose 15 mg/kg, route intravenous; conditions: read-out: Drug uptake; method in brief: as §1
[34] = Drug uptake in P-gp transporter knockout FVB mouse brain at 15 mg/kg, iv after 8 hrs; format: ADME, organism-based; set-up: dose 15 mg/kg, route intravenous; conditions: read-out: Drug uptake; method in brief: as §1
[35] = Ratio of drug level in brain to plasma in P-gp transporter knockout FVB mouse after 3 hrs; format: ADME, cell-free; conditions: read-out: BPR; method in brief: as §1
[36] = Ratio of drug level in brain to plasma in rat; format: ADME, cell-free; conditions: read-out: BPR; method in brief: as §2
[37] = Plasma concentration in rat at 10 mg/kg, sc after 4 hrs; format: ADME, organism-based; set-up: dose 10 mg/kg, route subcutaneous
Method in brief: (§5)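 Rat PK with subcutaneous dosing at 10 mg/kg. Brain and plasma concentrations determined 4 h after the dose.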

[38] = Drug uptake in rat brain at 10 mg/kg, sc after 4 hrs; format: ADME, organism-based; set-up: dose 10 mg/kg, route subcutaneous; conditions: read-out: Drug uptake; method in brief: as §5

SMILES: CN1CC(c2c[nH]c3cc(-n4ccc(OCc5ccccc5)cc4=O)ccc23)C1
- concentration at 6 h [1]: 1580 ng/g
- Kp at 3 h [2]: 0.12
- concentration at 1 h [3]: 878 ng/g
- concentration at 3 h [4]: 1450 ng/mL
- concentration at 4 h [5]: 48 ng/mL
- Papp [6]: 16.4 ×10⁻⁶ cm/s
- Kp at 6 h [7]: 0.24
- Papp A→B at 2 h [8]: 0.2 ×10⁻⁶ cm/s
- Kp at 1 h [9]: 0.06
- concentration at 1 h [10]: 143 ng/g
- Kp at 8 h [11]: 0.28
- concentration at 1 h [12]: 2280 ng/mL
- Kp at 8 h [13]: 2.66
- Kp at 1 h [14]: 0.28
- concentration at 3 h [15]: 172 ng/g
- recovery [16]: 72%
- Ki [17]: 11 nM
- Papp [18]: 4.9 ×10⁻⁶ cm/s
- IC50 [19]: 12000 nM
- concentration at 8 h [20]: 607 ng/mL
- concentration at 3 h [21]: 1380 ng/mL
- concentration at 8 h [22]: 538 ng/mL
- concentration at 8 h [23]: 144 ng/g
- recovery [24]: 71%
- Papp B→A at 2 h [25]: 26.3 ×10⁻⁶ cm/s
- concentration at 4 h [26]: 11 ng/g
- concentration at 1 h [27]: 3130 ng/mL
- concentration at 6 h [28]: 623 ng/mL
- efflux ratio at 2 h [29]: 144
- Kp at 6 h [30]: 2.3
- concentration at 6 h [31]: 148 ng/g
- concentration at 6 h [32]: 689 ng/mL
- concentration at 3 h [33]: 1130 ng/g
- concentration at 8 h [34]: 1620 ng/g
- Kp at 3 h [35]: 0.82

SMILES: CN1CC(c2c[nH]c3cc(-n4ccc(OCc5ccccc5F)cc4=O)ccc23)C1
- concentration at 4 h [5]: 140 ng/mL
- Papp A→B at 2 h [8]: 0.2 ×10⁻⁶ cm/s
- Ki [17]: 6.7 nM
- Papp B→A at 2 h [25]: 25.3 ×10⁻⁶ cm/s
- concentration at 4 h [26]: 22 ng/g
- efflux ratio at 2 h [29]: 150

SMILES: CN1CC(c2c[nH]c3cc(-n4ccc(-c5ccc(Cl)cc5)cc4=O)ccc23)C1
- concentration at 4 h [5]: 350 ng/mL
- Papp A→B at 2 h [8]: 0.9 ×10⁻⁶ cm/s
- Ki [17]: 7.8 nM
- Papp B→A at 2 h [25]: 53.7 ×10⁻⁶ cm/s
- concentration at 4 h [26]: 100 ng/g
- efflux ratio at 2 h [29]: 60

SMILES: CN1CC(c2cn(C)c3cc(-n4ccc(OCc5ccccc5)cc4=O)ccc23)C1
- Kp [36]: 0.03
- Ki [17]: 11 nM
- concentration at 4 h [37]: 4000 ng/mL
- concentration at 4 h [38]: 110 ng/g

SMILES: COCCN1CC(c2c[nH]c3cc(-n4ccc(OCc5ccccc5)cc4=O)ccc23)C1
- concentration at 4 h [5]: 310 ng/mL
- Papp A→B at 2 h [8]: 0.4 ×10⁻⁶ cm/s
- Ki [17]: 5.2 nM
- Papp B→A at 2 h [25]: 34.1 ×10⁻⁶ cm/s
- concentration at 4 h [26]: 49 ng/g
- efflux ratio at 2 h [29]: 88

SMILES: O=c1cc(OCc2ccccc2)ccn1-c1ccc2c(C3CN(CCF)C3)c[nH]c2c1
- concentration at 4 h [5]: 620 ng/mL
- Papp A→B at 2 h [8]: 1.4 ×10⁻⁶ cm/s
- Ki [17]: 4.3 nM
- Papp B→A at 2 h [25]: 58.9 ×10⁻⁶ cm/s
- concentration at 4 h [26]: 130 ng/g
- efflux ratio at 2 h [29]: 43

SMILES: Cn1cc(C2CN(CCF)C2)c2ccc(-n3ccc(-c4ccc(F)cc4)cc3=O)cc21
- Kp [36]: 0.8
- concentration at 4 h [5]: 1000 ng/mL
- Papp A→B at 2 h [8]: 7.1 ×10⁻⁶ cm/s
- Ki [17]: 9 nM
- Papp B→A at 2 h [25]: 45.4 ×10⁻⁶ cm/s
- concentration at 4 h [26]: 810 ng/g
- efflux ratio at 2 h [29]: 6.4

SMILES: O=c1cc(OCc2ccccc2)ccn1-c1ccc2c(c1)CCN2C1CNC1
- concentration at 4 h [5]: 130 ng/mL
- Ki [17]: 2.4 nM
- concentration at 4 h [26]: 27 ng/g

SMILES: CN1CC(N2CCc3cc(-n4ccc(OCc5ccccc5)cc4=O)ccc32)C1
- concentration at 4 h [5]: 500 ng/mL
- Papp A→B at 2 h [8]: 2.6 ×10⁻⁶ cm/s
- Ki [17]: 2.5 nM
- Papp B→A at 2 h [25]: 36.5 ×10⁻⁶ cm/s
- concentration at 4 h [26]: 780 ng/g
- efflux ratio at 2 h [29]: 14

SMILES: O=c1cc(OCc2ccccc2)ccn1-c1ccc2c(c1)CCN2C1CN(CCF)C1
- concentration at 4 h [5]: 420 ng/mL
- Papp A→B at 2 h [8]: 17.7 ×10⁻⁶ cm/s
- Ki [17]: 4.9 nM
- Papp B→A at 2 h [25]: 38.2 ×10⁻⁶ cm/s
- concentration at 4 h [26]: 520 ng/g
- efflux ratio at 2 h [29]: 2.2

SMILES: CN1CC(N2CCc3cc(-n4ccc(-c5ccc(Cl)cc5)cc4=O)ccc32)C1
- Kp [36]: > 3
- concentration at 4 h [5]: 190 ng/mL
- Ki [17]: 4.9 nM
- concentration at 4 h [26]: 600 ng/g

SMILES: O=c1cc(-c2ccc(Cl)cc2)ccn1-c1ccc2c(c1)CCN2C1CN(CCF)C1
- concentration at 4 h [5]: 650 ng/mL
- Papp A→B at 2 h [8]: 28.9 ×10⁻⁶ cm/s
- Ki [17]: 6.5 nM
- Papp B→A at 2 h [25]: 30.1 ×10⁻⁶ cm/s
- concentration at 4 h [26]: 1100 ng/g
- efflux ratio at 2 h [29]: 1

From ChEMBL document CHEMBL1828609, “Strategies to lower the Pgp efflux liability in a series of potent indole azetidine MCHR1 antagonists” (Bioorg Med Chem Lett, 2011)
